Experimental data from ChEMBL document CHEMBL4229368, “N,N'-disubstituted cinnamamide derivatives potentiate ciprofloxacin activity against overexpressing NorA efflux pump Staphylococcus aureus 1199B strains” (Eur J Med Chem, 2018).

Tests used:
[1] = tested on: Staphylococcus aureus; assay: Growth inhibition of wild type Staphylococcus aureus SA1199 assessed as non-toxic concentration after 18 to 24 hrs by broth microdilution method; assay type: organism-based; conditions: pooled result: one value given for 2 cell lines, strains, targets or settings, read-out: Activity
[2] = tested on: Staphylococcus aureus; assay: Growth inhibition of Staphylococcus aureus SA1199B over-expressing NorA at 15.6 ug/ml after 18 to 24 hrs by broth microdilution method; assay type: organism-based
[3] = tested on: Staphylococcus aureus; assay: Growth inhibition of wild type Staphylococcus aureus SA1199 after 18 to 24 hrs by broth microdilution method; assay type: organism-based
[4] = target: T1, Quinolone resistance protein NorA (Staphylococcus aureus) (UniProt P0A0J7); assay: Inhibition of NorA in Staphylococcus aureus SA1199B assessed as potentiation of ciprofloxacin-induced antibacterial activity by measuring fold reduction in ciprofloxacin MIC at 37.1 uM after 18 to 24 hrs by broth microdilution method
T1 sequence (whole entry): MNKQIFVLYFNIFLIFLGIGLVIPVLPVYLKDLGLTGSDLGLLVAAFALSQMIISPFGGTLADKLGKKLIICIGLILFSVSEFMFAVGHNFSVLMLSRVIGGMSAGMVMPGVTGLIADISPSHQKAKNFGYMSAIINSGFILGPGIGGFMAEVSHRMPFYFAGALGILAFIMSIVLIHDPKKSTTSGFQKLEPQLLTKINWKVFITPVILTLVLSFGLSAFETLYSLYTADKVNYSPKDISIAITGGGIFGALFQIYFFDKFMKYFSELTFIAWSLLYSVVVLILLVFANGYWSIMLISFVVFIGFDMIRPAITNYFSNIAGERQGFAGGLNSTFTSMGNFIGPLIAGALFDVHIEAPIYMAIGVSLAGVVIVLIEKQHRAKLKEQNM
How it was run: (§1)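 Ciprofloxacin MIC by CLSI/CASFM broth microdilution in Mueller-Hinton II, two-fold serial dilutions, inoculum 5.10⁵ CFU/mL, 37 °C for 18-24 h. MIC is the lowest concentration with no visible growth. Test agent co-administered at a fixed final concentration without antibacterial activity (10 or 30 µg/mL, or 1/4 MIC where intrinsically active). Result is fold reduction of ciprofloxacin MIC. At least three independent experiments.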

[5] = Cytotoxicity against human MRC5 cells assessed as reduction in cell viability after 72 hrs by MTT assay; assay type: cell-based
How it was run: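 MRC5 human lung fibroblasts plated in triplicate at 6000 cells/well in MEM with 10% FBS and incubated overnight at 37 °C, 5% CO2. Compound or DMSO vehicle applied for 72 h, then MTT 1 mg/mL added for 3 h at 37 °C. Formazan dissolved in 0.01 M HCl in isopropanol for 15 min. A570 read minus A690; GI50 as mean SD of ≥3 independent experiments.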

[6] = tested on: Staphylococcus aureus; assay: Potentiation of ciprofloxacin-induced antibacterial activity against wild type Staphylococcus aureus SA1199 assessed as fold reduction in ciprofloxacin MIC at 37.1 uM after 18 to 24 hrs by broth microdilution method; assay type: functional; how it was run: as §1
[7] = tested on: Staphylococcus aureus; assay: Potentiation of ciprofloxacin-induced antibacterial activity against wild type Staphylococcus aureus SA1199 assessed as fold reduction in ciprofloxacin MIC at 32.9 uM after 18 to 24 hrs by broth microdilution method; assay type: functional
[8] = tested on: Staphylococcus aureus; assay: Potentiation of ciprofloxacin-induced antibacterial activity against wild type Staphylococcus aureus SA1199 assessed as fold reduction in ciprofloxacin MIC at 80.6 uM after 18 to 24 hrs by broth microdilution method; assay type: functional; how it was run: as §1
[9] = target: T1, Quinolone resistance protein NorA (Staphylococcus aureus); assay: Inhibition of NorA in Staphylococcus aureus SA1199B assessed as potentiation of ciprofloxacin-induced antibacterial activity by measuring fold reduction in ciprofloxacin MIC at 80.6 uM after 18 to 24 hrs by broth microdilution method; how it was run: as §1
[10] = tested on: Staphylococcus aureus; assay: Bactericidal activity against wild type Staphylococcus aureus SA1199 at 30 ug/ml after 18 to 24 hrs by broth microdilution method; assay type: ADME, organism-based; conditions: in vitro
[11] = target: T1, Quinolone resistance protein NorA (Staphylococcus aureus); assay: Inhibition of NorA in Staphylococcus aureus SA1199B assessed as potentiation of ciprofloxacin-induced antibacterial activity by measuring fold reduction in ciprofloxacin MIC at 25.3 uM after 18 to 24 hrs by broth microdilution method; how it was run: as §1
[12] = tested on: Staphylococcus aureus; assay: Bactericidal activity against wild type Staphylococcus aureus SA1199 at 10 ug/ml after 18 to 24 hrs by broth microdilution method; assay type: ADME, organism-based
[13] = tested on: Staphylococcus aureus; assay: Potentiation of ciprofloxacin-induced antibacterial activity against wild type Staphylococcus aureus SA1199 assessed as fold reduction in ciprofloxacin MIC at 25.3 uM after 18 to 24 hrs by broth microdilution method; assay type: functional; how it was run: as §1
[14] = target: T1, Quinolone resistance protein NorA (Staphylococcus aureus); assay: Inhibition of NorA in Staphylococcus aureus SA1199B assessed as potentiation of ciprofloxacin-induced antibacterial activity by measuring fold reduction in ciprofloxacin MIC at 23 uM after 18 to 24 hrs by broth microdilution method; how it was run: as §1
[15] = tested on: Staphylococcus aureus; assay: Potentiation of ciprofloxacin-induced antibacterial activity against wild type Staphylococcus aureus SA1199 assessed as fold reduction in ciprofloxacin MIC at 23 uM after 18 to 24 hrs by broth microdilution method; assay type: functional; how it was run: as §1
[16] = tested on: Staphylococcus aureus; assay: Potentiation of ciprofloxacin-induced antibacterial activity against wild type Staphylococcus aureus SA1199 assessed as fold reduction in ciprofloxacin MIC at 21 uM after 18 to 24 hrs by broth microdilution method; assay type: functional; how it was run: as §1
[17] = target: T1, Quinolone resistance protein NorA (Staphylococcus aureus); assay: Inhibition of NorA in Staphylococcus aureus SA1199B assessed as potentiation of ciprofloxacin-induced antibacterial activity by measuring fold reduction in ciprofloxacin MIC at 21 uM after 18 to 24 hrs by broth microdilution method; how it was run: as §1
[18] = tested on: Staphylococcus aureus; assay: Growth inhibition of wild type Staphylococcus aureus SA1199 at 3.9 ug/ml after 18 to 24 hrs by broth microdilution method; assay type: organism-based
[19] = target: T1, Quinolone resistance protein NorA (Staphylococcus aureus); assay: Inhibition of NorA in Staphylococcus aureus SA1199B assessed as potentiation of ciprofloxacin-induced antibacterial activity by measuring fold reduction in ciprofloxacin MIC at 8.5 uM after 18 to 24 hrs by broth microdilution method; how it was run: as §1
[20] = tested on: Staphylococcus aureus; assay: Potentiation of ciprofloxacin-induced antibacterial activity against wild type Staphylococcus aureus SA1199 assessed as fold reduction in ciprofloxacin MIC at 8.5 uM after 18 to 24 hrs by broth microdilution method; assay type: functional; how it was run: as §1
[21] = tested on: Staphylococcus aureus; assay: Growth inhibition of Staphylococcus aureus SA1199B over-expressing NorA at 3.9 ug/ml after 18 to 24 hrs by broth microdilution method; assay type: organism-based
[22] = tested on: Staphylococcus aureus; assay: Potentiation of ciprofloxacin-induced antibacterial activity against wild type Staphylococcus aureus SA1199 assessed as fold reduction in ciprofloxacin MIC at 19.1 uM after 18 to 24 hrs by broth microdilution method; assay type: functional; how it was run: as §1
[23] = target: T1, Quinolone resistance protein NorA (Staphylococcus aureus); assay: Potency index, ratio of compound effect to reserpine effect for inhibition of NorA in Staphylococcus aureus SA1199B assessed as potentiation of ciprofloxacin-induced antibacterial activity by measuring fold reduction in ciprofloxacin MIC
[24] = target: T1, Quinolone resistance protein NorA (Staphylococcus aureus); assay: Inhibition of NorA in Staphylococcus aureus SA1199B assessed as potentiation of ciprofloxacin-induced antibacterial activity by measuring fold reduction in ciprofloxacin MIC at 19.1 uM after 18 to 24 hrs by broth microdilution method; how it was run: as §1
[25] = tested on: Staphylococcus aureus; assay: Potentiation of ciprofloxacin-induced antibacterial activity against wild type Staphylococcus aureus SA1199 assessed as fold reduction in ciprofloxacin MIC at 20.6 uM after 18 to 24 hrs by broth microdilution method; assay type: functional; how it was run: as §1
[26] = target: T1, Quinolone resistance protein NorA (Staphylococcus aureus); assay: Inhibition of NorA in Staphylococcus aureus SA1199B assessed as potentiation of ciprofloxacin-induced antibacterial activity by measuring fold reduction in ciprofloxacin MIC at 20.6 uM after 18 to 24 hrs by broth microdilution method; how it was run: as §1
[27] = target: T1, Quinolone resistance protein NorA (Staphylococcus aureus); assay: Inhibition of NorA in Staphylococcus aureus SA1199B assessed as potentiation of ciprofloxacin-induced antibacterial activity by measuring fold reduction in ciprofloxacin MIC at 73 uM after 18 to 24 hrs by broth microdilution method; how it was run: as §1
[28] = tested on: Staphylococcus aureus; assay: Potentiation of ciprofloxacin-induced antibacterial activity against wild type Staphylococcus aureus SA1199 assessed as fold reduction in ciprofloxacin MIC at 73 uM after 18 to 24 hrs by broth microdilution method; assay type: functional; how it was run: as §1
[29] = target: T1, Quinolone resistance protein NorA (Staphylococcus aureus); assay: Inhibition of NorA in Staphylococcus aureus SA1199B assessed as potentiation of ciprofloxacin-induced antibacterial activity by measuring fold reduction in ciprofloxacin MIC at 81.3 uM after 18 to 24 hrs by broth microdilution method; how it was run: as §1
[30] = tested on: Staphylococcus aureus; assay: Potentiation of ciprofloxacin-induced antibacterial activity against wild type Staphylococcus aureus SA1199 assessed as fold reduction in ciprofloxacin MIC at 81.3 uM after 18 to 24 hrs by broth microdilution method; assay type: functional; how it was run: as §1
[31] = target: T1, Quinolone resistance protein NorA (Staphylococcus aureus); assay: Inhibition of NorA in Staphylococcus aureus SA1199B assessed as potentiation of ciprofloxacin-induced antibacterial activity by measuring fold reduction in ciprofloxacin MIC at 90.9 uM after 18 to 24 hrs by broth microdilution method; how it was run: as §1
[32] = tested on: Staphylococcus aureus; assay: Potentiation of ciprofloxacin-induced antibacterial activity against wild type Staphylococcus aureus SA1199 assessed as fold reduction in ciprofloxacin MIC at 90.9 uM after 18 to 24 hrs by broth microdilution method; assay type: functional; how it was run: as §1
[33] = target: T1, Quinolone resistance protein NorA (Staphylococcus aureus); assay: Inhibition of NorA in Staphylococcus aureus SA1199B assessed as potentiation of ciprofloxacin-induced antibacterial activity by measuring fold reduction in ciprofloxacin MIC at 22.9 uM after 18 to 24 hrs by broth microdilution method; how it was run: as §1
[34] = tested on: Staphylococcus aureus; assay: Potentiation of ciprofloxacin-induced antibacterial activity against wild type Staphylococcus aureus SA1199 assessed as fold reduction in ciprofloxacin MIC at 22.9 uM after 18 to 24 hrs by broth microdilution method; assay type: functional; how it was run: as §1

SMILES | MNTC [1] [µM] | GI50 at 72 h [5] [µM] | Activity [10] | Activity [12] | other results
Cl.N[C@@H](Cc1ccccc1)CN(CCc1ccccc1)C(=O)/C=C/c1ccccc1 | 37.1 | 6.5 | – | – | growth inhibition (GI) [2]: Toxic; MIC [3]: 62.5 µg/mL; fold change (FC) [4]: 2; fold change (FC) [6]: 2 - 4
COC(=O)[C@H]1[C@H]2C[C@@H]3c4[nH]c5cc(OC)ccc5c4CCN3C[C@H]2C[C@@H](OC(=O)c2cc(OC)c(OC)c(OC)c2)[C@@H]1OC [RESERPINE] | 32.9 | 14.7 | – | – | fold change (FC) [7]: 2
CC(C)[C@H](N)CN(CCc1ccccc1)C(=O)/C=C/c1ccccc1.Cl | 80.6 | 52.4 | Non-Toxic | – | fold change (FC) [8]: 1 - 2; fold change (FC) [9]: 2
CC(C)(C)OC(=O)NCCN(CCc1ccccc1)C(=O)/C=C/c1ccccc1 | 25.3 | 54.7 | – | Non-Toxic | fold change (FC) [11]: 2; fold change (FC) [13]: 1
CC(C)(C)OC(=O)NCCN(CCc1c[nH]c2ccccc12)C(=O)/C=C/c1ccccc1 | 23 | 35.3 | – | Non-Toxic | fold change (FC) [14]: 4; fold change (FC) [15]: 2
CC(C)[C@@H](CN(CCc1c[nH]c2ccccc12)C(=O)/C=C/c1ccccc1)NC(=O)OC(C)(C)C | 21 | 43.7 | – | Non-Toxic | fold change (FC) [16]: 1 - 2; fold change (FC) [17]: 4
Cl.N[C@@H](Cc1ccccc1)CN(CCc1c[nH]c2ccccc12)C(=O)/C=C/c1ccccc1 | 8.5 | 6.33 | – | – | growth inhibition (GI) [18]: Toxic; fold change (FC) [19]: 2; fold change (FC) [20]: 2; growth inhibition (GI) [21]: Toxic; MIC [3]: 15.7 µg/mL
CC(C)(C)OC(=O)N[C@@H](Cc1ccccc1)CN(CCc1c[nH]c2ccccc12)C(=O)/C=C/c1ccccc1 | 19.1 | 70 | – | Non-Toxic | fold change (FC) [22]: 1 - 2; Ratio [23]: 2; fold change (FC) [24]: 4 to 8
CC(C)(C)OC(=O)N[C@@H](Cc1ccccc1)CN(CCc1ccccc1)C(=O)/C=C/c1ccccc1 | 20.6 | 17.3 | – | Non-Toxic | fold change (FC) [25]: 1; fold change (FC) [26]: 1 to 2
CC(C)[C@H](N)CN(CCc1c[nH]c2ccccc12)C(=O)/C=C/c1ccccc1.Cl | 73 | 25.3 | Non-Toxic | – | fold change (FC) [27]: 4; fold change (FC) [28]: 2 - 4
Cl.NCCN(CCc1c[nH]c2ccccc12)C(=O)/C=C/c1ccccc1 | 81.3 | 20.7 | Non-Toxic | – | fold change (FC) [29]: 2; fold change (FC) [30]: 2
Cl.NCCN(CCc1ccccc1)C(=O)/C=C/c1ccccc1 | 90.9 | 73.3 | Non-Toxic | – | fold change (FC) [31]: 1; fold change (FC) [32]: 1 - 2
CC(C)[C@@H](CN(CCc1ccccc1)C(=O)/C=C/c1ccccc1)NC(=O)OC(C)(C)C | 22.9 | 40.7 | – | Non-Toxic | fold change (FC) [33]: 2; fold change (FC) [34]: 1 - 2
